The source of these data is the RNAGym collection of RNA variant scans (doi:10.1126/science.aae0568).

First the molecules themselves.
B1: tRNA (parent)
chain: GUUCCGUUGGCGUAAUGGUAACGCGUCUCCCUCCUAAGGAGAAGACUGCGGGUUCGAGUCCCGUACGGAACG

Variants at the floor of the assay were thinned out.

The variants in the series derive from B1. In words: yeast fitness relative to wild type (ratio to wild type); higher = fitter; tRNA-Arg(CCU), competitive growth, 37 C, YPD. Summed up:
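The tRNA-Arg(CCU) gene variants were made by chemical synthesis with a 3% per-site mutation rate at 69 sites and inserted at the native genomic locus of Saccharomyces cerevisiae. After pooling, the strains were competed in YPD at 37°C for 24 hours in six parallel replicates. Gene amplicons from the start population and each end population were read by 100-nucleotide paired-end sequencing, and Darwinian fitness relative to wild type was taken from genotype frequency changes. Genotypes needed ≥ 100 starting reads, and estimates < 0.5 were set to 0.5.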
As for GUUCCGUUGGCGUAAUGCUUACGCGUCUCCCUCCUAAGGAGAAGACUGCGGGCUCGAGUCCCGUACGGUACG [G18C A20U U53C A69U], the yeast fitness was at most 0.5.

In the case of GUUCCGUUGGCGUAAUGAUAACGCGUCUCCCUCCUAAGGACGAGACUGCGGGUACGAGUCCCGUACGGAACG [G18A G41C A42G U54A], the yeast fitness is at most 0.5.

Regarding GUUCCGUUGGCGUAAUGAUAACGCGUCUCCCUCCUAAGGAGAAGACUGCGCGUUCGAGUCCCGUGCGGAACG [G18A G51C A65G], the yeast fitness was at most 0.5. The result for GUUCCGUUGGCGUAAUGAAAACGCGUCUCCCUCCUAAGGAGAAGACUGCGGGUUCGAGUCUCGUACGGAACG [G18A U19A C61U] reads 0.61; that for GUUCCGUUGGCGUAAUGCUAAAGCGUCUUCCUCCUAAGGAGAAGCCUGCGGGUUCGAGUCCCGUACGGAACG [G18C C22A C29U A45C], at most 0.5. For the variant GUUCCGUUGGCGUAAUGAUAACGCCUCUCGCUCCUAAGGAUAAGACUGCGGGUUCGUGUCCCGUACGGAACG [G18A G25C C30G G41U A57U], the yeast fitness is at most 0.5. Turning to GUUCCGUUGGCGUAAUGAUAACGCGUCUCCCUCCUAAGGAGAACACUGCGGGUUCGAGUCCCGUUCGGAACG [G18A G44C A65U], the yeast fitness was 0.537.

In the case of GUUCCGUUGGCGUAAUGAAAACGCGUUUCCCUCCUAAGGAGAAGACUGCGGGUUCGAGUCCCGUACGGAACG [G18A U19A C27U], the yeast fitness amounted to 0.707.

Consider GUUCCGUUGGCGUAAUGCUAAAGCGUCUCCCUCCUAAGGAGAAGACUGCGGGUUCGAGUCCCGUACGGAACG [G18C C22A], for which the yeast fitness was 0.582.

Regarding GUUCCGUUGGCGUAAUGAUAACGCGUCUCCCUCCUAAGGAGAAGACUGCGGGUUCGAGUCCGGUACGUAACG [G18A C62G G68U], the yeast fitness is at most 0.5. For the variant GUUCCGUUGGCGUAAUGAUAACGCGUCUCCCUCCUAAGGAGAAGACUGCGGGUUCGAGUCCCGUACAGAACG [G18A G67A], the yeast fitness stood at 0.675.

With GUUCCGUUGGCGUAAUGAUAACGCGUCUCCCUCCUAAGGAGAAGACUGCGGGUUCGAGUCCCGUACUGAACG [G18A G67U], the yeast fitness was found to be 0.75. The result for GUUCCGUUGGCGUAAUGAUAACGCGUCUCCCUCCUAAGGAGAAGACUGCGGGUUCGAGUCCCGUACCGAACG [G18A G67C] reads 0.841; that for GUUCCGUUGGCGUAAUGCUAACGCGUCUCCCUCCUAAGGAGACGACUGCGGGUUCGAGUCCCGUACGGAACG [G18C A43C], 0.719; that for GUUCCGUUGGCGUAAUGAUAACGCAUCUCCUUCCUAAGGAGAAGACUGCGGGUUCGAGUCCCGUACGGAACG [G18A G25A C31U], 0.63. For GUUCCGUUGGCGUAAUGCUAACGCGUCUCCCUCCUCAGGAGAAGACUGCGGGUUCGAGUCCCGUACGGAACG [G18C A36C], the yeast fitness is at most 0.5.

Regarding GUUCCGUUGGCGUAAUGAUAACGCGUCUCCCUCCUAAGGAGAAGACUGCGAGUUCGUGUCCCGUACGGAACG [G18A G51A A57U], the yeast fitness worked out at 0.536.

With GUUCCGUUGGCGUAAUGCUAACGCGUCUCCCUCCUAAGGAGAAGACUGCGGGUUCGAGUCCCGUACGGACCG [G18C A70C], the yeast fitness was found to be 0.687. As for GUUCCGUUGGCGUAAUGCUAACGCGUCUCCCUCCUAAGGAGAAGCCUGCGGGUUCGAGUCCCGUCCGGAACG [G18C A45C A65C], the figure is 0.598. With GUUCCGUUGGCGUAAUGCUAACGCGUCUCCCUCCUACGGAGAAGACUGGGGGUUCGAGUCCCGUACGGAGCG [G18C A37C C49G A70G], the yeast fitness was at most 0.5. The result for GUUCCGUUGGCGUAAUGCUAACGCGUCUCCCUCCUAAGGAGAAGACUGCGGGUUCGGGUCCCGUACGGAACG [G18C A57G] reads 0.715; that for GUUCCGUUGGCGUAAUGCUAGCGCGUCUCCCUCCUAAGGAGAAGACUGCGGGUUCAAGUCCCGUACGGAACG [G18C A21G G56A], 0.575; that for GUUCCGUUGGCGUAAUGCUAACGCGUCUCCCUCCUAAGGCGAAGACUGGGGGUUCGAGUCCCGUACGGAACG [G18C A40C C49G], at most 0.5. The result for GUUCCGUUGGCGUAAUGAUAACGCGUCUCCCUCCUAAGGAGAAGACUGCGCGUUCGAGUCCCGUACGGAACG [G18A G51C] reads at most 0.5; that for GUUCCGUUGGCGUAAUGACAACGCGUGUCCCUCCUAAGGAGAAGACUGCGGGUUCGAGUCACGGAUGGAACG [G18A U19C C27G C61A U64G C66U], at most 0.5. The result for GUUCCGUUGGCGUAAUGAUAACACGUCUCCCUCCUAAGGAGACGACUGCGGGUUCGAGACCCGUACGGAACG [G18A G23A A43C U59A] reads at most 0.5; that for GUUCCGUUGGCGUAAUGCUGACGCGUCUCACUCCUAAGGAGAAGACUGCGGGUUCGAGUCCCGUACGGAACG [G18C A20G C30A], at most 0.5. In the case of GUUCCGUUGGCGUAAUGAUAACGCGUCUCCCUCCUAAGGAGAAAACUGCGGGUUCGGGUCCCGUACGGAACG [G18A G44A A57G], the yeast fitness is at most 0.5. Regarding GUUCCGUUGGCGUAAUGAAAACGCGUCUCCCUCCUAAGGAGAAGACUGCGGGUUCGAGUCCCGUACGGAUCG [G18A U19A A70U], the yeast fitness is 0.657. For the variant GUUCCGUUGGCGUAAUGAUAACGCCUCUCCCUCCUAAGGAGAUGACUGCGGGUUCGAGACCCAUACGGAACG [G18A G25C A43U U59A G63A], the yeast fitness is at most 0.5. As for GUUCCGUUGGCGUAAUGAUAACGCGUCUCCCUCCUAAGGAGAAGACUACGGGUUCGCGCCCCGUACGGAACG [G18A G48A A57C U59C], the figure is at most 0.5; as for GUUCCGUUGGCGUAAUGAUAACGCCUCUCCCUCCUAAGGAGAUGACUGCGGGUUCGAGUCCCGUACGGAACG [G18A G25C A43U], 0.6; as for GUUCCGUUGGCGUAAUGCUGACGCGUCUACCUCCUAAGGAGAAGACUGUGGGUUCGAGUCCCGUACGGUACG [G18C A20G C29A C49U A69U], at most 0.5. For the variant GUUCCGUUGGCGUAAUGAUAACGCCUCUCGCUCCUAAGGAUAAGACUGCGGGUUGGAGUCCCGUACGGAACG [G18A G25C C30G G41U C55G], the yeast fitness is at most 0.5. For GUUCCGUUGGCGUAAUGCUAACGCGUCUCCCUCCUAAGGAGAAGACUGCGGGUUCGUGUCUCGUACGGAACG [G18C A57U C61U], the yeast fitness was at most 0.5. Turning to GUUCCGUUGGCGUAAUGAUAACGCGUCUCCCGCCUAAGGAGAAGACUGCGGGUUCGAGUCCCGUACGGGACG [G18A U32G A69G], the yeast fitness was at most 0.5.

Take GUUCCGUUGGCGUAAUGAUAACGCGUCUCCCUCCUAAGGAGAAGACUGCGGGUUCGAGCCCCGUACGGGACG [G18A U59C A69G]: the yeast fitness was at most 0.5. As to GUUCCGUUGGCGUAAUGAUAACGCGUCUCCCUCCUAAGGAGAAGACAGCGGGUUCGAGUCCCGUACGGAACG [G18A U47A], the yeast fitness was determined as 0.824.
